Experimental data: ChEMBL document CHEMBL1139854, “Phenalenone-type compounds from Musa acuminata var. "Yangambi km 5" (AAA) and their activity against Mycosphaerella fijiensis” (J Nat Prod, 2007)
Active and inactive are the calls of the source. The calls are words filed in the database; no cut-off is given here.

Legend:
Type in all cases: functional
[1] = tested on: Pseudocercospora fijiensis; test: Inhibition of Mycosphaerella fijiensis mycelial growth
[2] = tested on: Pseudocercospora fijiensis; test: Inhibition of Mycosphaerella fijiensis mycelial growth at 50 to 100 ppm after 15 days
Method in brief: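 Colonies (2 ± 1 mg) were taken from conidia grown 4 days on PDA. They were placed 20 per dish on PDA holding 10, 50 or 100 ppm compound added in EtOH (max 3.7%). Colony weight was taken at 7 and 15 days (10 colonies each) against EtOH-only blank medium. Run in quadruplicate and analysed by one-way ANOVA.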

[3] = tested on: Pseudocercospora fijiensis; test: Inhibition of Mycosphaerella fijiensis spore germination
Method in brief: (§1)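 Ascospores were exposed to compound at 10, 50 or 100 ppm for 24 h at 27 °C. Germination and germ-tube length were scored microscopically on 50-150 ascospores. Run in quadruplicate.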

[4] = tested on: Pseudocercospora fijiensis; test: Growth inhibition of Mycosphaerella fijiensis by microtitre plate photometric assay
Method in brief: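 Mycelial fragments came from monosporic PDA subcultures of several strains grown 15-20 days at 27 °C. They were bead-vortexed, filtered at 100 µm, counted and set to 2 × 10⁴–2 × 10⁶ fragments/mL. Cultures ran in Sabouraud broth with final 0, 5, 10, 20, 30, 40, 50 ppm at 27 °C. OD595 was read daily up to 17 days. IC50 is 50% growth inhibition versus compound-free inoculum.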

[5] = tested on: Pseudocercospora fijiensis; test: Inhibition of Mycosphaerella fijiensis spore germination at 50 to 100 ppm; method in brief: as §1

| SMILES | Activity [1] | Activity [2] | Activity [3] | IC50 [4] | Activity [5] |
| --- | --- | --- | --- | --- | --- |
| COc1ccc(-c2ccc3cccc4c3c2C(=O)C=C4)cc1 | Active | – | – | – | – |
| O=C1C=Cc2cccc3cccc1c23 | Active | Active | Active | – | – |
| COC1=Cc2cccc3cccc(c23)C1=O | – | Active | – | 19.3 ppm | Active |
| O=C1C(O)=Cc2cccc3cccc1c23 | – | Active | – | 23.4 ppm | Active |
